Data reported in ChEMBL document CHEMBL1135657, “Novel dual inhibitors of AChE and MAO derived from hydroxy aminoindan and phenethylamine as potential treatment for Alzheimer's disease” (J Med Chem, 2002).

Assays:
[1] = biological target: T1, Amine oxidase [flavin-containing] A (Rattus norvegicus, UniProt P21396); experiment: In vitro inhibitory concentration against Monoamine oxidase A of rat brain homogenates; value ranges from 100-340; type: tissue-based
T1 sequence (P21396 whole entry): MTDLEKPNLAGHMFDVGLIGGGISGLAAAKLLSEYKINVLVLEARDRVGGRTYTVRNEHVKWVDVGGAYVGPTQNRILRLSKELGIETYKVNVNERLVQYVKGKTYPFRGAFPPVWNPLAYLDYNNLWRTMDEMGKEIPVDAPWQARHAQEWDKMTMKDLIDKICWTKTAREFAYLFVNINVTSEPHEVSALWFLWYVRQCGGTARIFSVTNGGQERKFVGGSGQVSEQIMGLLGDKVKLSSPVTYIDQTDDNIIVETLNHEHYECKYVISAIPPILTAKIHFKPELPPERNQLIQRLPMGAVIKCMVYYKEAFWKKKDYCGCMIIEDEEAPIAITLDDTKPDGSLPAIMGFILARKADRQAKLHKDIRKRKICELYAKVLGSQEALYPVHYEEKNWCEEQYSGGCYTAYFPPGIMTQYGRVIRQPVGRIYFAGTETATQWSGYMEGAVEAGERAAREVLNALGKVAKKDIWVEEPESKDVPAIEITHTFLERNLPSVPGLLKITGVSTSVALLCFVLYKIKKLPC

[2] = biological target: T2, Acetylcholinesterase (Homo sapiens, UniProt P22303); experiment: In vitro inhibitory concentration against purified Acetylcholinesterase of human erythrocytes; value ranges from 91.8-732
[3] = biological target: T3, Butyrylcholinesterase (Equus caballus, UniProt Q9N1N9); experiment: In vitro inhibitory concentration against Butyrylcholinesterase of horse serum; value ranges from 1.38-1.65
How it was run: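 Ellman assay followed, with 200 µM butyrylthiocholine as substrate. Runs were in triplicate with four-point dose-response curves. IC50 and fiducial limits came from log concentration versus % inhibition.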

[4] = biological target: T4, Amine oxidase [flavin-containing] B (Rattus norvegicus, UniProt P19643); experiment: In vitro inhibitory concentration against Monoamine oxidase B of rat brain homogenates; value ranges from 0.07-0.59; type: tissue-based
T4 sequence (P19643 whole entry): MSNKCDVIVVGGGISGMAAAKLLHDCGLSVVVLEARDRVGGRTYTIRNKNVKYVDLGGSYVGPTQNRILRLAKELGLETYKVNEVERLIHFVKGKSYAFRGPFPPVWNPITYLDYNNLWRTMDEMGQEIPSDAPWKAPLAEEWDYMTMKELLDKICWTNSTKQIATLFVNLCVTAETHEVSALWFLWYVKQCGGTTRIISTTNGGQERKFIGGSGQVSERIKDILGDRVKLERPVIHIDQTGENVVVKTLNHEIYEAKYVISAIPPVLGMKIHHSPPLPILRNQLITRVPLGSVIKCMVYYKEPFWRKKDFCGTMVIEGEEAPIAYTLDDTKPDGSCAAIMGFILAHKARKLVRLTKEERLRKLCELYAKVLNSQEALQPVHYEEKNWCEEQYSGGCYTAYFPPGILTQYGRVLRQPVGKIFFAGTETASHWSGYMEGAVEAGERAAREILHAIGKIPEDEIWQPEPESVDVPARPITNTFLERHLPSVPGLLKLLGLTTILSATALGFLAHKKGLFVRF
How it was run: (§1)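 Rat brain homogenate (in 0.3 M sucrose) as enzyme source; compounds diluted 10⁻²M to 10⁻⁹M in 0.05 M phosphate buffer with 0.15 μM clorgyline; preincubated 60 min at 37 °C, then 10 μM ¹⁴C-phenylethylamine added for 20 min more; stopped with citric acid; metabolites extracted into toluene/ethyl acetate, scintillation counted; activity as % of control, tranylcypromine blank.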

[5] = biological target: T1, Amine oxidase [flavin-containing] A; experiment: In vitro inhibitory concentration against Monoamine oxidase A of rat brain homogenates; value ranges from 600-1100; type: tissue-based
[6] = biological target: T4, Amine oxidase [flavin-containing] B; experiment: In vitro inhibitory concentration against Monoamine oxidase B of rat brain homogenates; value ranges from 150-360; type: tissue-based
[7] = biological target: T2, Acetylcholinesterase; experiment: In vitro inhibitory concentration against purified Acetylcholinesterase of human erythrocytes
[8] = biological target: T2, Acetylcholinesterase; experiment: In vitro inhibitory concentration against purified Acetylcholinesterase of human erythrocytes; value ranges from 22.2-56.8
[9] = biological target: T4, Amine oxidase [flavin-containing] B; experiment: In vitro inhibitory concentration against Monoamine oxidase B of rat brain homogenates; type: tissue-based
[10] = biological target: T1, Amine oxidase [flavin-containing] A; experiment: In vitro inhibitory concentration against Monoamine oxidase A of rat brain homogenates; value ranges from 100-310; type: tissue-based
[11] = biological target: T1, Amine oxidase [flavin-containing] A; experiment: In vitro inhibitory concentration against Monoamine oxidase A of rat brain homogenates; value ranges from 11-38; type: tissue-based
[12] = biological target: T2, Acetylcholinesterase
[13] = biological target: T2, Acetylcholinesterase; experiment: In vitro inhibitory concentration against purified Acetylcholinesterase of human erythrocytes; value ranges from 5.6-11.9
[14] = biological target: T4, Amine oxidase [flavin-containing] B; experiment: In vitro inhibitory concentration against Monoamine oxidase B of rat brain homogenates; value ranges from 0.19-0.26; type: tissue-based; how it was run: as §1
[15] = biological target: T1, Amine oxidase [flavin-containing] A; experiment: In vitro inhibitory concentration against Monoamine oxidase A of rat brain homogenates; value ranges from 0.8-1.0; type: tissue-based
[16] = biological target: T2, Acetylcholinesterase; experiment: In vitro inhibitory concentration against purified Acetylcholinesterase of human erythrocytes; value ranges from 1.7-2.5
[17] = biological target: T4, Amine oxidase [flavin-containing] B; experiment: In vitro inhibitory concentration against Monoamine oxidase B of rat brain homogenates; value ranges from 0.019-0.021; type: tissue-based; how it was run: as §1
[18] = biological target: T1, Amine oxidase [flavin-containing] A; experiment: In vitro inhibitory concentration against Monoamine oxidase A of rat brain homogenates; value ranges from 0.005-0.010; type: tissue-based
[19] = Bimolecular rate constant for carbamoylation of ACHE; type: ADME
How it was run: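 Human erythrocyte AChE preincubated with inhibitor at 37 °C in 0.1 M phosphate buffer, pH 7.4, under Ellman conditions with 200 µM […]. Pseudo-first-order rate constants (k_obs) for progressive inhibition were obtained at 4-5 inhibitor concentrations. The apparent bimolecular carbamylation constant k_i was calculated from these.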

[20] = Pseudo-first order rate constant for carbamoylation of ACHE at 100 (uM) concentration; type: ADME
How it was run: (§2)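 Human erythrocyte AChE, same Ellman conditions: 200 µM […], 60 min preincubation at 37 °C, 0.1 M phosphate pH 7.4. Progressive inhibition followed at 4-5 inhibitor concentrations. Pseudo-first-order k_obs (min⁻¹) derived per concentration; apparent bimolecular carbamylation constant k_i calculated from these.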

[21] = Pseudo-first order rate constant for carbamoylation of ACHE at 200 (uM) concentration; type: ADME; how it was run: as §2
[22] = Pseudo-first order rate constant for carbamoylation of ACHE at 300 (uM) concentration; type: ADME; how it was run: as §2
[23] = Pseudo-first order rate constant for carbamoylation of ACHE at 400 (uM) concentration; type: ADME
How it was run: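 Pseudo-first-order rate constants kobs measured at 4-5 inhibitor concentrations following Bar-On et al. Apparent bimolecular carbamylation constant ki calculated from these.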

[24] = Pseudo-first order rate constant for carbamoylation of ACHE at 50 (uM) concentration; type: ADME; how it was run: as §2
[25] = biological target: T3, Butyrylcholinesterase; experiment: In vitro inhibitory concentration against Butyrylcholinesterase of horse serum; value ranges from 1.54-2.83
[26] = biological target: T2, Acetylcholinesterase; remark: listed apart in the source
[27] = biological target: T2, Acetylcholinesterase; experiment: In vitro inhibitory concentration against purified Acetylcholinesterase of human erythrocytes; value ranges from 9.8-157
[28] = biological target: T3, Butyrylcholinesterase
[29] = biological target: T4, Amine oxidase [flavin-containing] B; experiment: In vitro inhibitory concentration against Monoamine oxidase B of rat brain homogenates; value ranges from 1.6-2.9; type: tissue-based
[30] = biological target: T1, Amine oxidase [flavin-containing] A; experiment: In vitro inhibitory concentration against Monoamine oxidase A of rat brain homogenates; value ranges from 1.0-1.8; type: tissue-based
[31] = biological target: T2, Acetylcholinesterase; experiment: In vitro inhibitory concentration against purified Acetylcholinesterase of human erythrocytes; value ranges from 33.4-148
[32] = biological target: T2, Acetylcholinesterase; experiment: In vitro inhibitory concentration against purified Acetylcholinesterase of human erythrocytes; value ranges from 1.27-1.86
[33] = biological target: T2, Acetylcholinesterase; experiment: In vitro inhibitory concentration against purified Acetylcholinesterase of human erythrocytes; value ranges from […]-[…]
[34] = biological target: T2, Acetylcholinesterase; experiment: In vitro inhibitory concentration against purified Acetylcholinesterase of human erythrocytes; value ranges from 7.33-61.5
[35] = biological target: T1, Amine oxidase [flavin-containing] A; experiment: In vitro inhibitory concentration against Monoamine oxidase A of rat brain homogenates; type: tissue-based

T2 sequence (P22303 whole entry): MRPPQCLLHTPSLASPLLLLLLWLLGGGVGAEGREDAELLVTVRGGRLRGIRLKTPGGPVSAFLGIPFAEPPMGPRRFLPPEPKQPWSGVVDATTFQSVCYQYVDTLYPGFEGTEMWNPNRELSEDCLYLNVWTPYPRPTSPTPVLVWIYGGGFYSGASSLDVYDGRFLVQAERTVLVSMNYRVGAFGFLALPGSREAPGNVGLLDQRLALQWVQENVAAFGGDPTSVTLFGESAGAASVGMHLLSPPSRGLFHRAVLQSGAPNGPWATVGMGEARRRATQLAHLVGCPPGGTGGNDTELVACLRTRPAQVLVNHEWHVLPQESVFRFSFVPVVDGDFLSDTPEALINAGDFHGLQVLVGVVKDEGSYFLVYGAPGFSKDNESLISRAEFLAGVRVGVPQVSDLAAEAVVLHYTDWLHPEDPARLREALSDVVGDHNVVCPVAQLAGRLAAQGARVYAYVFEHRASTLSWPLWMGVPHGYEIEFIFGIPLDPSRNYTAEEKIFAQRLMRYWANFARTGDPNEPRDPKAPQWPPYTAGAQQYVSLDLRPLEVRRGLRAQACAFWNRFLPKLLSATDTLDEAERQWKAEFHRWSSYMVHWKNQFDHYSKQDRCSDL
T3 sequence (Q9N1N9 whole entry): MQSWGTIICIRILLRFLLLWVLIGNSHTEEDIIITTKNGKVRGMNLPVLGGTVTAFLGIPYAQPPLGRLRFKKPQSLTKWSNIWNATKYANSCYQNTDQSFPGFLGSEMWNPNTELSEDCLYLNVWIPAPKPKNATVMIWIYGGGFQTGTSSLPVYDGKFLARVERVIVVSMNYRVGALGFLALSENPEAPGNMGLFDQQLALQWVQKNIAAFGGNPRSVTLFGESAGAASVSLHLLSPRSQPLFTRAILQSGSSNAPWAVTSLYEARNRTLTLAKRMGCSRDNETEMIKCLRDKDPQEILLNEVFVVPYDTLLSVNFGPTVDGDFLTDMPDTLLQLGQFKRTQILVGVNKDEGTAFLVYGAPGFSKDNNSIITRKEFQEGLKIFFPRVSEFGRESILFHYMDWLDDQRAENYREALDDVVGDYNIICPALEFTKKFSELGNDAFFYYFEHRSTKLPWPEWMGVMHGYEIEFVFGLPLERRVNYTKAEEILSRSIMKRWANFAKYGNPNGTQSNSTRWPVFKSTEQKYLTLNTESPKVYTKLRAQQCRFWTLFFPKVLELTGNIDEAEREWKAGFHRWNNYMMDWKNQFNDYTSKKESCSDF

C#CCNC(C)Cc1ccccc1 (centres undefined)
IC50 [1]: 195 µM

C#CCN(C)C(C)Cc1cccc(OC(=O)N(C)CC)c1 (centres undefined)
IC50 [2]: 234 µM | IC50 [3]: 1.5 µM | IC50 [4]: 0.1 µM

C#CCNC(C)Cc1cccc(O)c1 (centres undefined)
IC50 [5]: 830 µM | IC50 [6]: 230 µM

CC(c1cccc(OC(=O)N(C)C)c1)N(C)C (centres undefined)
IC50 [7]: 0.03 µM

CCN(C)C(=O)Oc1cccc(CCN)c1
IC50 [8]: 35.5 µM | IC50 [9]: > 1000 µM | IC50 [10]: 180 µM

CCN(C)C(=O)Oc1cccc(CCNC)c1
IC50 [9]: > 1000 µM | IC50 [11]: 20 µM

CN(C)C(=O)Oc1ccc2c(c1)CC(N)CC2 (centres undefined)
IC50 [12]: 3.24 µM

C#CCN(C)[C@H](C)Cc1cccc(OC(=O)N(C)C2CCCCC2)c1
IC50 [13]: 7.9 µM | IC50 [14]: 0.22 µM | IC50 [15]: 0.9 µM

C#CCN(C)[C@H](C)Cc1cccc(OC(=O)N(C)CCCCCC)c1
IC50 [16]: 2 µM

C#CCN(C)[C@@H]1CCc2ccc(O)cc21
IC50 [17]: 0.02 µM | IC50 [18]: 0.007 µM

C#CCN[C@@H]1CCc2ccc(OC(=O)N(C)CC)cc21.Cl
Bimolecular carbamoylation rate constant (ki) [19]: 1.7 M⁻¹ s⁻¹ | K obs [20]: 21 min⁻¹ | K obs [21]: 32 min⁻¹ | K obs [22]: 42 min⁻¹ | K obs [23]: 52 min⁻¹ | K obs [24]: 16 min⁻¹ | IC50 [25]: 1.98 µM | IC50 [9]: > 1000 µM | IC50 [26]: 31.8 µM

C#CCN(C)C(C)Cc1cccc(OC(=O)N(C)CCC)c1 (centres undefined)
IC50 [27]: 33.1 µM | IC50 [28]: 22.8 µM

C#CCNC1CCc2cccc(O)c21 (centres undefined)
IC50 [29]: 2.1 µM | IC50 [30]: 1.3 µM

CCN(C)C(=O)Oc1ccc2c(c1)CC(N)CC2 (centres undefined)
IC50 [31]: 79.6 µM

CN(C)C(=O)Oc1ccc2c(c1)C(N)CCC2 (centres undefined)
IC50 [32]: 1.48 µM

CCCNC1CCc2ccc(OC(=O)N(C)CC)cc21 (centres undefined)
IC50 [33]: 3.6 µM

C#CCNC1CCc2ccc(OC(=S)N(C)CC)cc21 (centres undefined)
IC50 [7]: > 500 µM

CCNC(=O)Oc1ccc2c(c1)C(N)CC2 (centres undefined)
IC50 [34]: 17.7 µM

CCCN(C)C(=O)Oc1cccc2c1C(N)CC2 (centres undefined)
IC50 [9]: > 1000 µM | IC50 [35]: 1000 µM
